Results taken from ChEMBL document CHEMBL1141222, “Antitrypanosomal, antileishmanial, and antimalarial activities of quaternary arylalkylammonium 2-amino-4-chlorophenyl phenyl sulfides, a new class of trypanothione reductase inhibitor, and of N-acyl derivatives of 2-amino-4-chlorophenyl phenyl sulfide” (J Med Chem, 2005).
pIC50, pKi: −log10 of the molar value. Values after ≈ are worked out from the molar mass of the structure shown.

Columns and labels:
KB = assay: Cytotoxicity in KB cells; format: functional, cell-based; settings: Homo sapiens
Trypanosoma cruzi = assay: Antitrypanosomal activity against Trypanosoma cruzi Tulahuan; format: functional, organism-based
[1] = target: Trypanothione reductase (Trypanosoma cruzi) (UniProt P28593); assay: (§1) Mixed inhibition of trypanothione reductase from Trypanosoma cruzi using TSST substrate
Chain of Trypanothione reductase (Trypanosoma cruzi) (P28593 whole entry, looked up): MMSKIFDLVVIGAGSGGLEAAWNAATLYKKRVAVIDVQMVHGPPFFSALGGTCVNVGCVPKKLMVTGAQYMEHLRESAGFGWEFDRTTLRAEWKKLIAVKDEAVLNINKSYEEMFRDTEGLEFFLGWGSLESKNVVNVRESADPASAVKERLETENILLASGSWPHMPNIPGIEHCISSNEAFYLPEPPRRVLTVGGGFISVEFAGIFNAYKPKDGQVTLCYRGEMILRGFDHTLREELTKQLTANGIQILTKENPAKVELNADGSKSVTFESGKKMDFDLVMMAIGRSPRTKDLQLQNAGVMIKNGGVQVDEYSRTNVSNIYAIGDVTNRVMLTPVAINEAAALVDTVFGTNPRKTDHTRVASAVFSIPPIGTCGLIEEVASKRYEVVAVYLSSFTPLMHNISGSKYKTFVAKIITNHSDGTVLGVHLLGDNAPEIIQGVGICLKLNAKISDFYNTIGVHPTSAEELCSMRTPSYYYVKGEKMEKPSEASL
Method in brief: (§2)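 E. coli JM109-expressed T. cruzi TR (3 µg/mL), 25 °C, 0.02 M HEPES pH 7.25 containing 0.15 M KCl, 1 mM EDTA and 0.1 mM NADPH. TSST as variable substrate at 30-240 µM against a series of inhibitor concentrations. Absorbance read at 340 nm. Ki and Ki′ obtained from Dixon, Lineweaver-Burk and Cornish-Bowden plots fitted to a mixed inhibition model.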

Trypanothione reductase [2] = target: T1, Trypanothione reductase (Trypanosoma cruzi, UniProt P28593); assay: as §1; method in brief: as §2
T1 sequence (P28593 whole entry): as the sequence (P28593 whole entry, looked up) above

Leishmania donovani = assay: Antileishmanial activity against Leishmania donovani HU3; format: functional, organism-based
Method in brief: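 Peritoneal exudate macrophages from CD1 mice (harvested 24 h after starch induction) held 24 h in RPMI1640 + 10% HIFCS, 37 °C, 5% CO2, then infected with hamster-spleen HU3 amastigotes at 5:1. After 24 h, drug exposure for 5 days (overlay replaced day 3), top 30 µg/mL, quadruplicate. Giemsa-stained slides scored microscopically; IC50 by curve fit. Pentostam positive control.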

Plasmodium falciparum = assay: Antimalarial activity against Plasmodium falciparum 3D7; format: functional, organism-based
Method in brief: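 Asynchronous 3D7 cultures (65-75% rings) in RPMI 1640, 5% hematocrit, 0.5% parasitemia, 37 °C, 5% CO2; top final drug concentration 30. After 24 h, [3H]-hypoxanthine ([…]) added, then 48 h more. Plates freeze/thawed and harvested; uptake by scintillation counting; IC50 by curve fit.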

[3] = test system: Trypanosoma brucei rhodesiense; assay: Antitrypanosomal activity against Trypanosoma brucei rhodesiense STIB900; format: functional, organism-based
Method in brief: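 STIB900 bloodstream trypomastigotes in HMI-18 + 15% HIFCS, seeded at 2 × 10⁵/mL onto drug dilutions (top 30 µg/mL), 72 h at 37 °C, 5% CO2; pentamidine reference.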

Trypanothione reductase [4] = target: T1, Trypanothione reductase; assay: Linear competitive inhibition of trypanothione reductase from Trypanosoma cruzi using (ZCG.dmapa)2 substrate
Trypanothione reductase [5] = target: T1, Trypanothione reductase; assay: Linear competitive inhibition of trypanothione reductase from Trypanosoma cruzi using TSST substrate
[6] = target: T2, Glutathione reductase, mitochondrial (Homo sapiens, UniProt P00390); assay: Inhibitory activity against human glutathione reductase at 0.5 mM
T2 sequence (P00390 whole entry): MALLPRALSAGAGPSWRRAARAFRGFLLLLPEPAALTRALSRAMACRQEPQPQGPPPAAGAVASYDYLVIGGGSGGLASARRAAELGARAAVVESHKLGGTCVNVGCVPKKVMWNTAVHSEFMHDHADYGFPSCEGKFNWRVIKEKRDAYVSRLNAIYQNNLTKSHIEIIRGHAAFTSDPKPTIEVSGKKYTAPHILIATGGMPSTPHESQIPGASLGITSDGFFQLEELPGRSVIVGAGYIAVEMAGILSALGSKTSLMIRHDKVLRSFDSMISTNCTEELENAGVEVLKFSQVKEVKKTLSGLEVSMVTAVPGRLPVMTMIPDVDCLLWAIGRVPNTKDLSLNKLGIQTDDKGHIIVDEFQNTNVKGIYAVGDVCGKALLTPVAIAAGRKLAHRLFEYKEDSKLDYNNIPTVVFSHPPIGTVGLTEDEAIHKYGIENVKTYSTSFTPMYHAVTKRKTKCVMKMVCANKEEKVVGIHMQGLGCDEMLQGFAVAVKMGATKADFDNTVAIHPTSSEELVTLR

Trypanothione reductase [7] = target: T1, Trypanothione reductase; assay: Inhibitory activity against trypanothione reductase from Trypanosoma cruzi using 0.12 mM TSST substrate
Method in brief: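 Recombinant T. cruzi TR overexpressed in E. coli JM109, homogeneous by SDS-PAGE. I50 read by interpolation from velocity vs inhibitor concentration, fitted to the linear competitive equation by nonlinear regression.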

SMILES	IC50 (KB)	IC50 (Trypanosoma cruzi)	Ki' [1]	pIC50 (Trypanothione reductase [2])	pKi (Trypanothione reductase [2])	IC50 (Leishmania donovani)	IC50 (Plasmodium falciparum)	IC50 [3]	pKi (Trypanothione reductase [4])	pKi (Trypanothione reductase [5])	Ki [6]	pIC50 (Trypanothione reductase [7])
O=C(Nc1cc(Cl)ccc1Sc1ccccc1)c1ccccc1	9 mg/L (≈ 26.5 µM)	19.8 mg/L (≈ 58.3 µM)	37.7 µM	4.30	4.61	> 30 mg/L	> 30 mg/L	8.7 mg/L (≈ 25.6 µM)				
C[N+](C)(CCCNc1cc(Cl)ccc1Sc1ccccc1)C(c1ccccc1)c1ccccc1									5.28			
CC(C)(C)c1ccc([N+](C)(C)CCCNc2cc(Cl)ccc2Sc2ccccc2)cc1	2.14 mg/L	< 1.1 mg/L				3.9 mg/L	0.6 mg/L	0.01 mg/L	5.19	5.57		
O=C(Nc1cc(Cl)ccc1Sc1ccccc1)c1ccc([N+](=O)[O-])cc1	223 mg/L (≈ 579 µM)	> 30 mg/L	12.9 µM	4.35	4.37	> 30 mg/L	> 30 mg/L	> 30 mg/L				
C[N+](C)(CCCNc1cc(Cl)ccc1Sc1ccccc1)c1ccc(Cl)c(Cl)c1									5.77		Not Active	
O=C(Cc1ccccc1)Nc1cc(Cl)ccc1Sc1ccccc1	> 300 mg/L	> 30 mg/L	35.9 µM	4.43	4.61	> 30 mg/L	30 mg/L (≈ 84.8 µM)	7.4 mg/L (≈ 20.9 µM)				
C[N+](C)(CCCNc1cc(Cl)ccc1Sc1ccccc1)c1ccccc1									4.85			
CCCC(=O)Nc1cc(Cl)ccc1Sc1ccccc1	> 300 mg/L	9.4 mg/L (≈ 30.7 µM)	42.6 µM	4.52	4.95	> 30 mg/L	19.1 mg/L (≈ 62.5 µM)	14.2 mg/L (≈ 46.4 µM)				
Nc1cc(Cl)ccc1Sc1ccccc1	47.9 mg/L (≈ 203 µM)	6.7 mg/L (≈ 28.4 µM)	860 µM		3.82	> 30 mg/L	11.3 mg/L (≈ 47.9 µM)	4.4 mg/L (≈ 18.7 µM)				
C[N+](C)(CCCN1c2ccccc2Sc2ccc(Cl)cc21)c1ccc(Cl)c(Cl)c1	3.5 mg/L	< 1.1 mg/L	3.5 µM		6.36	4 mg/L	0.47 mg/L	0.02 mg/L		6.74		
CCC(=O)Nc1cc(Cl)ccc1Sc1ccccc1	93.1 mg/L (≈ 319 µM)	18.3 mg/L (≈ 62.7 µM)	29.3 µM	4.50	4.70	> 30 mg/L	> 30 mg/L	11.3 mg/L (≈ 38.7 µM)				
CC(C)(C)c1ccc([N+](C)(C)CCCN2c3ccccc3Sc3ccc(Cl)cc32)cc1	2.88 mg/L	< 1.1 mg/L				3.8 mg/L	0.13 mg/L	0.02 mg/L	4.18	6.24		
O=[N+]([O-])c1cc(Cl)ccc1Sc1ccccc1	43.1 mg/L (≈ 162 µM)	11.3 mg/L (≈ 42.5 µM)				> 30 mg/L	15.6 mg/L (≈ 58.7 µM)	11.5 mg/L (≈ 43.3 µM)				
CC(C)(C)c1ccc([N+](C)(C)CCCN)cc1	> 300 mg/L	> 30 mg/L			6.82	> 30 mg/L	> 30 mg/L	> 30 mg/L				6.22
C[N+](C)(CCCNc1cc(Cl)ccc1Sc1ccccc1)c1ccc(OCc2ccccc2)cc1									5.18			
